Measured values pooled from the literature.
Protocols differ between the studies behind these lines.
Observed: enzyme activity
Mode: inhibitor
SRC: Proto-oncogene tyrosine-protein kinase Src (SRC, Homo sapiens, UniProt P12931)

FC(F)c1nc2ccccc2n1-c1nc(N2CCOCC2)nc(N2CCOCC2)n1  remaining activity (SRC; 10 µM): 104%
Cc1cnc(NC2CCOCC2)nc1-n1cnc(C(=O)NC(CN)c2cc(F)cc(Cl)c2)c1 (stereo not drawn)  remaining activity (Proto-oncogene tyrosine-protein kinase Src (SRC, Homo sapiens, UniProt P12931, T341M); radiometric; 1 µM): 103%
COc1cc(Nc2cnc(C#N)c(O[C@H](C)CN(C)C)n2)ncc1-c1cnn(C)c1  remaining activity (SRC; radiometric; 10 µM): 72%
Cc1ccc(NC(=O)c2ccc(C)c(C(F)(F)F)c2)cc1C#Cc1nn(C2CCC(O)CC2)c2ncnc(N)c12 (stereo not drawn)  remaining activity (SRC; 10 µM): 0%
Nc1ncnc2occ(-c3ccc(NC(=O)Nc4cc(C(F)(F)F)ccc4F)cc3)c12  remaining activity (SRC; 20 µM): 0.2%
Cc1sc(C(=O)NC2COC2)cc1-n1cc(NC(=O)Nc2c(F)cccc2Cl)cn1  remaining activity (SRC; 10 µM): 96.6%
Cc1[nH]c(/C=C2\C(=O)Nc3ccc(F)cc32)c(C)c1C(=O)N[C@H]1CCN(C(=O)N(C)C)C1  remaining activity (SRC; 1 µM): 89%
O=C(Nc1cnn(-c2csc(C(=O)NC3COC3)c2)c1)Nc1c(F)cccc1Cl  remaining activity (SRC; 5 µM): 98.4%
CC(C)(O)[C@H]1CC[C@H](Nc2ccc3ncc(-c4cccc(C(F)(F)F)c4)n3n2)CC1  remaining activity (SRC; 1 µM): 27.9%
O=c1cc(-c2cccc3c2Sc2ccccc2S3)oc(N2CCOCC2)c1  remaining activity (SRC; 0.5 µM): 106%
CC(C)(C)c1nc(-c2cccc(NS(=O)(=O)c3c(F)cccc3F)c2F)c(-c2ccnc(N)n2)s1  remaining activity (SRC; radiometric; 1 µM): 68%
CC(C)(C)C(=O)c1sc(NC2CCCCC2)nc1N  remaining activity (SRC; 10 µM): 99%
